Runt-CBFb FRET: inhibitors of human RUNX1 Runt domain binding to CBFb; 220,000 tested, 0.46% active; inhibition, % at 20 µM; Q01196+Q13951; Cerulean-Runt/Venus-CBFb FRET ratio 530/480, 1 h;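 active means inhibition over about 50% at 20 µM in the single-dose screen, limit read from the data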;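 further: 0% = DMSO wells and 100% = excess unlabeled CBFb competitor control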
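Assay system: Cerulean-Runt domain fusion protein, energy donor; Signal: fluorescence energy transfer, 422 nm excitation, 530/480 nm emission; Timing: 1 h compound exposure, room temperature; Control set: unlabeled CBFb; Medium: Tris buffer pH 7.5 with salts and BSA; Compound: single test concentration of 20 µM, 1% DMSO final; Probe or stimulus: Venus-CBFb 100 nM.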
Runt-SMMHC FRET: Runt domain-CBFb-SMMHC interaction inhibition; Q01196+Q13951; Cerulean-Runt/Venus-CBFb-SMMHC FRET ratio 530/480, 1 h; inhibition, % at 20 µM; 220,000 tested, 0.74% active; AID 1434;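 active means mean inhibition across duplicate retests at 20 µM reaching about 50%, limit read from the data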;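 further: 0% = DMSO wells and 100% = wells with excess untagged CBFb-SMMHC; inhibitors lower the FRET ratio by blocking Runt binding to CBFb-SMMHC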
Hck Nef HTS: inhibitors of human Hck kinase activated by Nef; P08631; Recombinant Hck-YEEI plus Nef, Z-Lyte FRET kinase assay; inhibition, % at 20 µM; 220,000 tested, 0.68% active;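 active means Hck-Nef kinase inhibition above about 50%, limit read from the data; inactive means inhibition below that limit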;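 further: 0% = DMSO with Hck plus Nef and 100% = Hck alone without Nef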
Target sequence (P08631 whole entry, looked up): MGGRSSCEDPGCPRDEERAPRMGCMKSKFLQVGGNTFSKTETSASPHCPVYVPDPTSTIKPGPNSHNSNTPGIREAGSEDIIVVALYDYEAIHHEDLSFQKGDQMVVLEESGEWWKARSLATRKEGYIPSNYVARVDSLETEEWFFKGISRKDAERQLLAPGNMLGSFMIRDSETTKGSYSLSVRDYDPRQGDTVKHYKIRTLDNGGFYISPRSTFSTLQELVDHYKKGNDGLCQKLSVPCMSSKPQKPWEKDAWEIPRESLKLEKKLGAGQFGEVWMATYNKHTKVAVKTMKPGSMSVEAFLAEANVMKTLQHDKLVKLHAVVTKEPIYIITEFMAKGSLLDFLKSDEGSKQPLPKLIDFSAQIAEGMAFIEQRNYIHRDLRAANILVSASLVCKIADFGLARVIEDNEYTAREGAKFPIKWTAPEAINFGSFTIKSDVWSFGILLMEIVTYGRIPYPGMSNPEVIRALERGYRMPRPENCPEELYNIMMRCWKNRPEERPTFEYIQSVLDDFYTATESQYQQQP
TbHK1 inh: T. brucei hexokinase 1 inhibition | recombinant TbHK1, G6PDH-coupled NADH A340 | inhibition, % at 10 µM | 220,000 tested, 0.11% active;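 active means inhibition of 50% or more in the single-dose primary screen; inactive means inhibition below 50%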
RanGTP-Impb inh: disruptors of Ran-importin-beta complex formation – biochemical, FRET, CFP-Ran, YFP-importin-beta, homogeneous, primary screen; cell-free CFP-Ran/YFP-importin-beta FRET ratio; inhibition, % (concentration not given with the values); 300,000 tested, 1.1% active;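 active means more than half of the replicate wells show a fall in the fluorescence ratio signal beyond about 16%, limit read from the data, passing the limit was not always enough; inconclusive means exactly half of the replicate wells pass the set limit; inactive means fewer than half of replicates pass the limit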;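 further: 0% = DMSO wells and 100% = Ran loaded with GDP instead of GTP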
p97 ATPase inh: human p97 ATPase inhibition; P55072; recombinant p97 ATPase, Kinase-Glo ATP luminescence, 3 h; inhibition, % at 8 µM; 220,000 tested, 0.42% active; AID 1481; in the data active means inhibition above about 15%;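 further: 0% = DMSO vehicle and 100% = wells lacking enzyme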
Hck-Nef confirm: Hck-Nef kinase inhibition, confirmation | shares compounds with Hck Nef HTS | Recombinant Hck-YEEI:Nef, Z-Lyte FRET kinase assay | calls only at 10 µM | 1,300 tested, 28% active | AID 463188;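 active means average inhibition of at least 50%, with Z-scores no higher than 3 in both the phospho-tyrosine peptide and fluorescence counterscreens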
* hit, by the source's call; i = inactive; u = inconclusive; x = no result given; + = active, no number. Compounds with a hit are over-represented: about 2.1% of the library has one in this group of screens.

SMILES	Runt-CBFb FRET	Runt-SMMHC FRET	Hck Nef HTS	TbHK1 inh	RanGTP-Impb inh	p97 ATPase inh	Hck-Nef confirm
CCCOc1ccc(C(=O)NNC(=O)c2cccc(S(=O)(=O)N3CCN(C(C)=O)CC3)c2)cc1OC	x	x	x	x	5	x	x
COc1cc(/C=N/NC(=O)c2sc(N)c(C#N)c2C)cc(Br)c1O	-3	0	34	-7	1	8	x
COC(=O)c1c(-c2ccccc2Cl)noc1/C=C/N(C)C	7	1	59*	-26	1	3	+
Cc1ccc(C(=O)N/N=c2\oc3ccccc3cc2C(N)=O)cc1	x	x	x	x	-5	x	x
Cc1cccn2c(=O)c(/C=C3\SC(=S)NC3=O)c(NCCCN3CCOCC3)nc12	26	-67	-12	-24	35*	13	x
Cc1ccc(CNc2ncnc3cc(Cl)ccc23)o1	2	-3	-14	22	4	0	x
Cc1c(C)c(C)c(CO/N=C/c2cccs2)c(C)c1C	2	4	12	-13	-2	1	x
COCC(C)OC(=O)/C(C#N)=C\c1coc2ccc(C)cc2c1=O (configuration not stated)	-43	-66	98*	7	x	7	+
CCN(CC)S(=O)(=O)c1cccc(N=Nc2c(O)c3ccccc3oc2=O)c1	-4	0	18	-12	-5	3	x
O=C(/C=C/c1ccco1)NC(=S)Nc1ccccc1O	-18	-82	54*	-22	-4	-1	+
CC(C)CN1C(=O)C(=O)N(CC(=O)N2CCN(c3ccccc3)CC2)C1=O	x	x	x	x	-1	x	x
COc1ccc(-c2oc3ncn(CCN4CCOCC4)c(=N)c3c2-c2ccc(OC)cc2)cc1	-2	2	20	-39	0	11	x
COc1ccc2nc3c(cc2c1)c(NC(=O)C1CCCO1)nn3CC(C)C (configuration not stated)	12	61*	59*	43	119*	-1	i
Cc1ccc(C(=O)Nc2nnc(CC(=O)N/N=C/c3ccc(O)c(O)c3)s2)cc1	x	x	x	x	4	x	x
COc1cc(OC)c2c(O)c3c(c(-c4c5c(c(O)c6c(OC)cc(OC)cc46)CO[C@@H](C)[C@H]5O)c2c1)[C@H](O)[C@H](C)OC3	12	4	51*	31	u	-1	x
CCCn1c(N)c(N2CCCCC2)c(=O)n(CC(=O)Nc2ccccc2)c1=O	0	4	0	-2	-2	-5	x
COc1cc(-c2cc(=O)c3c(O)c(OC)c(OC)c(O)c3o2)ccc1O	44	25	67*	-14	-1	2	+
CCCCOCCCN1CC(=O)N2[C@@H](Cc3c([nH]c4ccccc34)C2(C)C)C1=O	x	x	x	x	6	x	x
CC(C)(C)c1ccc(C(=O)CC(Sc2ccc(Cl)cc2)C(=O)O)cc1 (configuration not stated)	47	43	77*	-1	-2	-1	i
Cc1cccn2c(=O)c3cc(C(=O)NCCN4CCOCC4)c(=N)n(CCN4CCOCC4)c3nc12	x	x	x	x	128*	x	x
CC1(C)CC(=O)CC(=Nc2ccc(C(=O)O)cc2)C1	0	3	1	-35	45*	4	x
O=C(COc1cccc(Cl)c1)Nc1ccccc1N1CCCCC1	x	x	x	x	-4	x	x
CCN1C(=O)/C(=C\c2ccc(-c3ccc([N+](=O)[O-])cc3OC)o2)SC1=Nc1cccc(C(=O)O)c1	35	36	70*	1	2	-3	i
Oc1ccc(Nc2nc(N3CCCC3)c3ccccc3n2)cc1	27	71*	0	-4	-3	1	x
O=C(N/N=C/c1coc2ccccc2c1=O)c1ccccc1Br	0	1	45	-2	-1	-4	x
SMILES	Runt-CBFb FRET	Runt-SMMHC FRET	Hck Nef HTS	TbHK1 inh	RanGTP-Impb inh	p97 ATPase inh	Hck-Nef confirm
COCCCn1c(C(=O)NCCN2CCOCC2)cc2c(=O)n3ccccc3nc21	x	x	x	x	6	x	x
Oc1ccc(N2Cc3ccccc3C2)cc1	x	x	x	x	5	x	x
Cc1cccn2c(=O)c3cc(C(=O)NCCN4CCOCC4)n(Cc4ccccc4)c3nc12	2	6	x	x	x	x	x
Clc1ccc(-c2nc(N3CCCCC3)nc3ccccc23)cc1	5	88*	3	3	25*	3	x
CC(=O)N1CCc2c(sc(NC(=O)c3ccc([N+](=O)[O-])o3)c2C#N)C1	2	-8	7	-5	-2	1	x
c1ccc(-c2ccc(C3=Nn4c(nnc4-c4cccs4)SC3)cc2)cc1	-3	3	7	-19	1	2	x
CCCCCCc1cc2cc(-c3nnc(-c4ccccc4O)o3)c(=O)oc2cc1O	11	38	-17	19	159*	0	x
O=c1c(O)c(-c2ccc(O)c(O)c2)oc2cc(O)cc(O)c12	x	x	x	x	-8	x	x
C#CCn1c(=NC(=O)c2sc3ccccc3c2Cl)sc2cc(S(N)(=O)=O)ccc21	-18	-31	62*	-32	3	6	+
CCOCCCn1c(=NC(C)=O)c(C#N)cc2c(=O)n3cccc(C)c3nc21	59*	88*	36	-14	123*	2	x
O=C(O)c1ccccc1C(=O)N(c1ccccc1)c1ccccc1	x	x	x	x	31*	x	x
O=c1ccc2[n+]([O-])c3ccc(O)cc3oc-2c1	7	9	51*	8	u	-5	i
S=c1[nH]nc(-c2cc(-c3ccccc3)n[nH]2)n1/N=C/c1c(Cl)cccc1Cl	13	11	72*	-7	-1	-1	+
NC(=O)[C@@H]1CCCNc2c(I)cc([N+](=O)[O-])cc2C(=O)N[C@@H](CO)C(=O)N[C@@H](Cc2ccc(O)cc2)C(=O)N1	2	3	-5	-6	-3	6	x
COc1ccc(/C=N/Nc2cn[nH]c(=O)c2Cl)cc1	1	0	72*	-61	2	3	+
CCN(CC)c1cc(NCCO)c([N+](=O)[O-])c2nonc12	-4	-30	56*	-24	2	5	i
Cc1ccc(NC(=O)OCCNC(=O)OC(C)C)cc1	x	-3	-2	-7	u	0	x
CCN(CC)CCNc1c2c(c(C#N)c3nc4ccccc4n13)CCCC2	30	61*	21	-3	u	1	x
Cc1cc(C)c2nc(-c3ccccn3)cc(C(=O)Nc3ccc(S(=O)(=O)Nc4onc(C)c4C)cc3)c2c1	3	-14	71*	3	-4	2	+
COCc1[nH][nH]c(=O)c1C=Nc1ccc(Oc2ccccc2)cc1	1	-2	91*	-26	-2	0	+
COc1cccc(C(=O)/C=C2\Sc3ccccc3N2C)c1	44	55*	106*	-6	2	0	i
CCc1nc2ccccc2n1CC(O)COCC1CC=CCC1 (configuration not stated)	-1	-1	10	-2	-2	-1	x
COc1ccc(CCn2c(SCC(=O)Nc3cc(C)on3)nc3ccsc3c2=O)cc1OC	-2	1	65*	-13	x	3	i
COc1cccc(CN(C(=O)c2ccccc2Cl)C2CCS(=O)(=O)C2)c1 (configuration not stated)	x	x	x	x	0	x	x

Source: PubChem
